Experimental data gathered from unrelated publications.
Protocols differ between the studies behind these lines.
Target: Serine/threonine-protein kinase ULK3 (ULK3, Homo sapiens, UniProt Q6PHR2)
Residues used in one study (Q6PHR2 1-472): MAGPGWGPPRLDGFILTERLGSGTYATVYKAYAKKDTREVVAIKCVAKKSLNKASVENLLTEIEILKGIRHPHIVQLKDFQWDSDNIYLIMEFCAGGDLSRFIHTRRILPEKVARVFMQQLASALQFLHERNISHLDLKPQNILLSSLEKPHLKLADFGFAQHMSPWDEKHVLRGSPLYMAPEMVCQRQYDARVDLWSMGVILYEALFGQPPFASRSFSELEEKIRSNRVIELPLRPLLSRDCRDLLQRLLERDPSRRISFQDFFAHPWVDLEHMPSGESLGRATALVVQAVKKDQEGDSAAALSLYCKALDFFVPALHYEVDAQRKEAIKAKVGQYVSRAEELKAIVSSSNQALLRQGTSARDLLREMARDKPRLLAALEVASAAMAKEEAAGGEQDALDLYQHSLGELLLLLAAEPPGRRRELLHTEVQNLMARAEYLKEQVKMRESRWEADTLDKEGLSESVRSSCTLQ

C[C@H](c1ccc(F)cc1)N(Cc1cccc(C(=O)O)c1)C(=O)c1cnc2ccccc2c1  remaining binding (cell-free assay; competition with immobilised ligand; 1 µM): 82%
CNC(=O)[C@@H]1CC[C@@H](n2c(-c3ccc4cnccc4c3)nc3ccc(C(=O)NCc4cccc(C(N)=O)c4)cc32)C1  remaining binding (binding; competition with immobilised ligand; 1 µM): 88%
O=C(NCCCN1CCOCC1)c1ccc(Nc2nccc(-c3cc4ccccc4s3)n2)cc1  remaining binding (binding; competition with immobilised ligand; 1 µM): 3.2%
Cn1nc(C(=O)NCc2ccc(C(=O)O)cc2)cc1-c1ccc2[nH]ccc2c1  remaining binding (cell-free assay; competition with immobilised ligand; 0.1 µM): 99%
N[C@@H]1CCN(c2nccc(-c3cnn4ncccc34)n2)C1  remaining binding (binding; 1 µM): 100%
O=C(Nc1cccnn1)N1CC(C/C=C/c2cncc(Oc3ccc(C(F)(F)F)cn3)n2)C1  remaining binding (cell-free assay; competition with immobilised ligand; 1 µM): 82%
O=C(c1ccc(Nc2nccc(-c3cc4ccccc4s3)n2)cc1)N1CCC(N2CCCC2)CC1  remaining binding (binding; competition with immobilised ligand; 1 µM): 0.4%
CCN1CCN(Cc2ccc(C(=O)Nc3ccc(C)c(Oc4ccc5c(c4)CC(=O)N5)c3)cc2C(F)(F)F)CC1  remaining binding (binding; competition with immobilised ligand; 1 µM): 100%
Nc1ncc2c(n1)-c1c([nH]c3ccc(C#CC4CC4)cc13)CCCC2  remaining binding (binding; competition with immobilised ligand; 1 µM): 86%
FC(F)(F)Oc1cccc(-c2cnc3ccc(-c4ccncc4)nn23)c1  remaining binding (binding; competition with immobilised ligand; 5 µM): 45%
O=C(NCC1CCOCC1)c1n[nH]cc1NC(=O)c1c(F)cccc1F  remaining binding (binding; competition with immobilised ligand; 1 µM): 85%
CN(C)c1nccc(-c2cnc3ncccn23)n1  remaining binding (binding; 1 µM): 75%
Cc1cc(-c2cc(C(F)(F)F)ccc2O[C@H]2C[C@@]2(CNS(=O)(=O)c2ccc([N+](=O)[O-])cc2)c2ccc(F)cc2F)[nH]n1  remaining binding (cell-free assay; competition with immobilised ligand; 0.3 µM): 9.8%
O=C(Nc1ccc(Oc2ccc(F)cc2)cc1)N1CCc2ncccc2[C@H]1c1ccc(F)cc1  remaining binding (cell-free assay; competition with immobilised ligand; 1 µM): 99%
CN(C)c1ncc(F)c(-c2cnn3ncccc23)n1  remaining binding (binding; 1 µM): 72%
Cn1cc(Cl)c2c(Oc3c(F)cc(Nc4cc(Cl)nc(N)n4)cc3F)ccnc21  remaining binding (cell-free assay; competition with immobilised ligand; 0.1 µM): 85%
c1cnn2ncc(-c3ccnc(N4CCC45COC5)n3)c2c1  remaining binding (binding; 1 µM): 64%
O=C(O)[C@H]1[C@H](Cn2nnc3ccccc3c2=O)CC[C@@H]1C(=O)c1ccc(OCCC2CCOCC2)cc1  remaining binding (cell-free assay; competition with immobilised ligand; 1 µM): 85%
F[C@@H]1CCN(c2nccc(-c3cnn4ncccc34)n2)C1  remaining binding (binding; 1 µM): 100%
O=C(c1ccc(Nc2ncc(Cl)c(-c3ccc(Cl)s3)n2)cc1)N1CCC(N2CCCC2)CC1  remaining binding (binding; competition with immobilised ligand; 1 µM): 0.1%
